Laboratory results as given in ChEMBL document CHEMBL4130549, “Synthesis and bioactivities study of new antibacterial peptide mimics: The dialkyl cationic amphiphiles” (Eur J Med Chem, 2018).
Calls of active or inactive are those of the source. The calls are words filed in the database; no cut-off is given here.

What was measured:
Enterococcus faecalis = assay: Antibacterial activity against Enterococcus faecalis after 16 to 20 hrs by broth microdilution method; type: functional
Outline: (§1)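 Broth microdilution per CLSI in cation-adjusted Mueller-Hinton broth; 4-6 h cultures (~10⁸ CFU/mL) diluted to ~10⁶ CFU/mL and mixed 1:1 with twofold dilutions of water-dissolved compound (256 to 0.5 µg/mL). Incubated 16-20 h at 37 °C; MIC read visually. Each concentration run in duplicate, whole experiment repeated at least twice. MRSA, KPC and NDM-1 strains were clinical isolates.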

Escherichia coli [1] = assay: Antibacterial activity against Escherichia coli ATCC 25922 after 16 to 20 hrs by broth microdilution method; type: functional; outline: as §1
Staphylococcus aureus [2] = assay: Antibacterial activity against methicillin-resistant Staphylococcus aureus after 16 to 20 hrs by broth microdilution method; type: functional
Outline: (§2)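 CLSI broth microdilution in cation-adjusted Mueller-Hinton broth. A 4-6 h culture was diluted to about 10⁶ CFU/mL and mixed 1:1 with twofold compound dilutions (256–0.5 µg/mL before mixing) prepared from aqueous stocks. Plates were incubated at 37 °C for 16-20 h. Each concentration was tested in duplicate, and the experiment was repeated at least twice.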

Klebsiella pneumoniae [3] = assay: Antibacterial activity against carbapenemase-producing Klebsiella pneumoniae after 16 to 20 hrs by broth microdilution method; type: functional; outline: as §1
[4] = Hemolytic activity in sheep RBC after 1 hr; type: ADME, cell-based, Ovis aries, Erythrocyte; conditions: sheep red blood cells (erythrocytes)
Outline: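 Sheep RBCs suspended at 5% in PBS; 150 µL added to 50 µL compound dilutions (5120 to 10 µg/mL series). Incubated 1 h at 37 °C, then centrifuged; supernatant absorbance read at 540 nm. Lysis (%) = (A−A0)/(Atotal−A0)×100, with untreated 5% RBC as A0 and 0.1% Triton X-100 as total.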

Staphylococcus aureus [5] = assay: Antibacterial activity against methicillin-resistant Staphylococcus aureus isolate M1 after 16 to 20 hrs by broth microdilution method; type: functional; outline: as §2
Staphylococcus aureus [6] = assay: Antibacterial activity against methicillin-resistant Staphylococcus aureus isolate M2 after 16 to 20 hrs by broth microdilution method; type: functional; outline: as §2
Staphylococcus aureus [7] = assay: Antibacterial activity against methicillin-resistant Staphylococcus aureus isolate M3 after 16 to 20 hrs by broth microdilution method; type: functional; outline: as §2
Staphylococcus aureus [8] = assay: Antibacterial activity against methicillin-resistant Staphylococcus aureus isolate M5 after 16 to 20 hrs by broth microdilution method; type: functional; outline: as §2
Staphylococcus aureus [9] = assay: Antibacterial activity against methicillin-resistant Staphylococcus aureus isolate M6 after 16 to 20 hrs by broth microdilution method; type: functional; outline: as §2
Staphylococcus aureus [10] = assay: Antibacterial activity against methicillin-resistant Staphylococcus aureus isolate M7 after 16 to 20 hrs by broth microdilution method; type: functional; outline: as §2
Staphylococcus aureus [11] = assay: Antibacterial activity against methicillin-resistant Staphylococcus aureus isolate M9 after 16 to 20 hrs by broth microdilution method; type: functional; outline: as §2
Staphylococcus aureus [12] = assay: Antibacterial activity against methicillin-resistant Staphylococcus aureus isolate M10 after 16 to 20 hrs by broth microdilution method; type: functional; outline: as §2
Klebsiella pneumoniae [13] = assay: Antibacterial activity against carbapenemase-producing Klebsiella pneumoniae isolate K2 after 16 to 20 hrs by broth microdilution method; type: functional; outline: as §1
Klebsiella pneumoniae [14] = assay: Antibacterial activity against carbapenemase-producing Klebsiella pneumoniae isolate K3 after 16 to 20 hrs by broth microdilution method; type: functional; outline: as §1
Klebsiella pneumoniae [15] = assay: Antibacterial activity against carbapenemase-producing Klebsiella pneumoniae isolate K4 after 16 to 20 hrs by broth microdilution method; type: functional; outline: as §1
Klebsiella pneumoniae [16] = assay: Antibacterial activity against carbapenemase-producing Klebsiella pneumoniae isolate K7 after 16 to 20 hrs by broth microdilution method; type: functional; outline: as §1
Klebsiella pneumoniae [17] = assay: Antibacterial activity against carbapenemase-producing Klebsiella pneumoniae isolate K8 after 16 to 20 hrs by broth microdilution method; type: functional; outline: as §1
Klebsiella pneumoniae [18] = assay: Antibacterial activity against carbapenemase-producing Klebsiella pneumoniae isolate K9 after 16 to 20 hrs by broth microdilution method; type: functional; outline: as §1
Enterobacteriaceae [19] = assay: Antibacterial activity against NDM-1-producing Enterobacteriaceae isolate N1 after 16 to 20 hrs by broth microdilution method; type: functional; outline: as §1
Enterobacteriaceae [20] = assay: Antibacterial activity against NDM-1-producing Enterobacteriaceae isolate N2 after 16 to 20 hrs by broth microdilution method; type: functional; outline: as §1
Enterobacteriaceae [21] = assay: Antibacterial activity against NDM-1-producing Enterobacteriaceae isolate N4 after 16 to 20 hrs by broth microdilution method; type: functional; outline: as §1
Enterobacteriaceae [22] = assay: Antibacterial activity against NDM-1-producing Enterobacteriaceae isolate N5 after 16 to 20 hrs by broth microdilution method; type: functional; outline: as §1
Enterobacteriaceae [23] = assay: Antibacterial activity against NDM-1-producing Enterobacteriaceae isolate N8 after 16 to 20 hrs by broth microdilution method; type: functional; outline: as §1
Staphylococcus aureus [24] = assay: Bactericidal activity against methicillin-resistant Staphylococcus aureus after 20 to 24 hrs in presence of 50% serum by broth microdilution method; type: functional, organism-based
Outline: (§3)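 MRSA at 10⁵ CFU/mL in 50% Mueller-Hinton broth plus 50% sheep serum, plasma or defibrinated whole blood. Serum and plasma were separated by centrifugation at 3,500 rpm for 10 min. Aqueous compound dilutions (512–4 µg/mL before mixing) were combined 1:3 with the suspension and incubated 20-24 h at 37 °C. Wells were plated on Mueller-Hinton agar for a further 20-24 h; MBC was taken as no colonies.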

Staphylococcus aureus [25] = assay: Bactericidal activity against methicillin-resistant Staphylococcus aureus after 20 to 24 hrs in presence of 50% plasma by broth microdilution method; type: functional, organism-based; outline: as §3
Staphylococcus aureus [26] = assay: Ratio of MBC for methicillin-resistant Staphylococcus aureus in presence of 50% serum to MBC for methicillin-resistant Staphylococcus aureus; type: functional; outline: as §3
Staphylococcus aureus [27] = assay: Ratio of MBC for methicillin-resistant Staphylococcus aureus in presence of 50% plasma to MBC for methicillin-resistant Staphylococcus aureus; type: functional; outline: as §3
Staphylococcus aureus [28] = assay: Ratio of MBC for methicillin-resistant Staphylococcus aureus in presence of 50% blood to MBC for methicillin-resistant Staphylococcus aureus; type: functional; outline: as §3
Escherichia coli [29] = assay: Induction of cytoplasmic membrane depolarization in Escherichia coli ATCC 25922 at 20 ug/ml measured every 2 mins for 12 mins by diSC35 staining based fluorescence assay; type: functional, organism-based
Outline: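 Mid-log cells (4–6 h) pelleted, washed and resuspended (~10^8 CFU/mL) in PBS for S. aureus, or in 5 mM HEPES, 5 mM glucose and 100 mM KCl (1:1:1) for E. coli. Preloaded with diSC35 (10 µM, 50 µL), 30 min for S. aureus and 40 min plus EDTA (200 µM, 50 µL) for E. coli. Baseline read 8 min (ex 622/em 670 nm), then compound added to 20 µg/mL final and read every 2 min for 12 min. Water control.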

Staphylococcus aureus [30] = assay: Induction of inner membrane permeabilization in Staphylococcus aureus ATCC 29213 at 20 ug/ml measured every 2 mins for 12 mins by propidium iodide staining based fluorescence assay; type: functional, organism-based
Outline: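 Mid-log cells (~10^8 CFU/mL) pre-incubated with propidium iodide (10 µM, 50 µL), 30 min for S. aureus and 40 min for E. coli. Fluorescence (ex 535/em 617 nm) read for 8 min, then compound added to 20 µg/mL final and monitored every 2 min for 12 min. Water-treated control.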

Escherichia coli [31] = assay: Induction of outer membrane permeabilization in Escherichia coli ATCC 25922 at 20 ug/ml measured every 2 mins for 12 mins by NPN staining based fluorescence assay; type: functional, organism-based
Outline: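 Mid-log E. coli (~10^8 CFU/mL) in black plates pre-incubated about 40 min with NPN (10 µM, 50 µL). Baseline read 8 min (ex 350/em 420 nm), then compound added to 20 µg/mL final and fluorescence followed every 2 min for 12 min. Water-treated control.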

CCCCCCCCN(CCCCCCCC)C(=O)[C@@H](N)CCCCN.Cl.Cl
MIC (Enterococcus faecalis): 2 mg/L | MIC (Escherichia coli [1]): 2 mg/L | MIC (Staphylococcus aureus [2]): 0.5 mg/L | MIC (Klebsiella pneumoniae [3]): 1 mg/L | HC50 at 1 h [4]: 225 µg/mL | MIC (Staphylococcus aureus [5]): 1 mg/L | MIC (Staphylococcus aureus [6]): 1 mg/L | MIC (Staphylococcus aureus [7]): 1 mg/L | MIC (Staphylococcus aureus [8]): 1 mg/L | MIC (Staphylococcus aureus [9]): 0.5 mg/L | MIC (Staphylococcus aureus [10]): 0.5 mg/L | MIC (Staphylococcus aureus [11]): 1 mg/L | MIC (Staphylococcus aureus [12]): 0.5 mg/L | MIC (Klebsiella pneumoniae [13]): 2 mg/L | MIC (Klebsiella pneumoniae [14]): 2 mg/L | MIC (Klebsiella pneumoniae [15]): 2 mg/L | MIC (Klebsiella pneumoniae [16]): 2 mg/L | MIC (Klebsiella pneumoniae [17]): 1 mg/L | MIC (Klebsiella pneumoniae [18]): 2 mg/L | MIC (Enterobacteriaceae [19]): 8 mg/L | MIC (Enterobacteriaceae [20]): 8 mg/L | MIC (Enterobacteriaceae [21]): 8 mg/L | MIC (Enterobacteriaceae [22]): 4 mg/L | MIC (Enterobacteriaceae [23]): 8 mg/L | Activity (Staphylococcus aureus [24]): Active | Activity (Staphylococcus aureus [25]): Active | Ratio (Staphylococcus aureus [26]): 1 - 2 | Ratio (Staphylococcus aureus [27]): 2 - 4 | Ratio (Staphylococcus aureus [28]): 8 - 16 | Activity (Escherichia coli [29]): Active | Activity (Staphylococcus aureus [30]): Active | Activity (Escherichia coli [31]): Active

CCCCCCCCCCN(CCCCCCCCCC)C(=O)[C@@H](N)CCCCN.Cl.Cl
MIC (Enterococcus faecalis): 2 mg/L | MIC (Escherichia coli [1]): 2 mg/L | MIC (Staphylococcus aureus [2]): 1 mg/L | MIC (Klebsiella pneumoniae [3]): 2 mg/L | HC50 at 1 h [4]: 98 µg/mL | MIC (Staphylococcus aureus [5]): 1 mg/L | MIC (Staphylococcus aureus [6]): 1 mg/L | MIC (Staphylococcus aureus [7]): 2 mg/L | MIC (Staphylococcus aureus [8]): 2 mg/L | MIC (Staphylococcus aureus [9]): 1 mg/L | MIC (Staphylococcus aureus [10]): 1 mg/L | MIC (Staphylococcus aureus [11]): 1 mg/L | MIC (Staphylococcus aureus [12]): 1 mg/L | MIC (Klebsiella pneumoniae [13]): 4 mg/L | MIC (Klebsiella pneumoniae [14]): 4 mg/L | MIC (Klebsiella pneumoniae [15]): 4 mg/L | MIC (Klebsiella pneumoniae [16]): 4 mg/L | MIC (Klebsiella pneumoniae [17]): 2 mg/L | MIC (Klebsiella pneumoniae [18]): 4 mg/L | MIC (Enterobacteriaceae [19]): 4 mg/L | MIC (Enterobacteriaceae [20]): 4 mg/L | MIC (Enterobacteriaceae [21]): 4 mg/L | MIC (Enterobacteriaceae [22]): 4 mg/L | MIC (Enterobacteriaceae [23]): 4 mg/L | Activity (Staphylococcus aureus [24]): Active | Activity (Staphylococcus aureus [25]): Active | Ratio (Staphylococcus aureus [26]): 1 - 2 | Ratio (Staphylococcus aureus [27]): 2 - 4 | Ratio (Staphylococcus aureus [28]): 8 - 16 | Activity (Escherichia coli [29]): Active | Activity (Staphylococcus aureus [30]): Active | Activity (Escherichia coli [31]): Active

CCCCCCCCN(CCCCCCCC)C(=O)[C@@H](N)CCCN=C(N)N.Cl.Cl.Cl
MIC (Enterococcus faecalis): 2 mg/L | MIC (Escherichia coli [1]): 2 mg/L | MIC (Staphylococcus aureus [2]): 0.5 mg/L | MIC (Klebsiella pneumoniae [3]): 4 mg/L | HC50 at 1 h [4]: 124 µg/mL | MIC (Staphylococcus aureus [5]): 1 mg/L | MIC (Staphylococcus aureus [6]): 1 mg/L | MIC (Staphylococcus aureus [7]): 0.5 mg/L | MIC (Staphylococcus aureus [8]): 1 mg/L | MIC (Staphylococcus aureus [9]): 0.5 mg/L | MIC (Staphylococcus aureus [10]): 0.5 mg/L | MIC (Staphylococcus aureus [11]): 1 mg/L | MIC (Staphylococcus aureus [12]): 0.5 mg/L | MIC (Klebsiella pneumoniae [13]): 4 mg/L | MIC (Klebsiella pneumoniae [14]): 4 mg/L | MIC (Klebsiella pneumoniae [15]): 4 mg/L | MIC (Klebsiella pneumoniae [16]): 8 mg/L | MIC (Klebsiella pneumoniae [17]): 4 mg/L | MIC (Klebsiella pneumoniae [18]): 8 mg/L | MIC (Enterobacteriaceae [19]): 8 mg/L | MIC (Enterobacteriaceae [20]): 8 mg/L | MIC (Enterobacteriaceae [21]): 8 mg/L | MIC (Enterobacteriaceae [22]): 4 mg/L | MIC (Enterobacteriaceae [23]): 4 mg/L | Activity (Staphylococcus aureus [24]): Active | Activity (Staphylococcus aureus [25]): Active | Ratio (Staphylococcus aureus [26]): 1 - 2 | Ratio (Staphylococcus aureus [27]): 2 - 4 | Ratio (Staphylococcus aureus [28]): 8 - 16 | Activity (Escherichia coli [29]): Active | Activity (Staphylococcus aureus [30]): Active | Activity (Escherichia coli [31]): Active
